Compound activity as filed in PubChem.
PGC1a acetyl up – compounds raising PGC1a acetylation signal, primary screen, PGC1a modulator project, cell-based, U2OS, AlphaScreen, signal-increasing mode. overnight. activation, % at 15.6 µM. 350,000 compounds, 0.21% hits. AID 651723, 2012;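 active = every replicate reaching activation of at least 50%, whatever the mean replicate activation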;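 also: hits raise the AlphaScreen acetylation signal above neutral controls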
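System: Flag-PGC1a/GCN5 U2OS cells | Quantity: 7000 cells/well | Times: Overnight compound treatment, 37 °C | Measured by: AlphaScreen proximity luminescence, anti-acetyl-lysine antibody | Dosing: One concentration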
Hep G6PC suppr – suppressors of forskolin-stimulated G6PC mRNA, dose response, PGC-1a acetylation activator project, cell-based, hepatocytes, RT-qPCR, cherry-picked samples; shares compounds with PGC1a acetyl up; primary mouse hepatocytes; G6PC suppression (normalized activity, % of positive control; higher = more suppression), % at 26 µM; 240 tested, under 10 active;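 active = dose curves showing G6PC suppression whose half-maximal dose is at most twice the top valid dose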;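 also: G6PC expression relative to GAPDH housekeeping gene as delta delta Ct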
PCK1 hep suppr – suppression of PCK1 mRNA in primary hepatocytes, dose response, PGC-1a acetylation activator project, cell-based, primary mouse hepatocytes, RT-qPCR, cherry-pick; shares compounds with PGC1a acetyl up; forskolin-stimulated; PCK1 expression decrease, unspecified at 26 µM; 230 tested, under 10 active;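 active = compounds lowering PCK1 expression whose fitted half-maximal concentration is at most twice the top tested dose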;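 also: higher delta delta Ct means lower PCK1 expression so positive values indicate hits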
PGC1a hep suppr – suppression of PGC-1a mRNA in primary hepatocytes, dose response, PGC-1a acetylation activator project, cell-based, primary mouse hepatocytes, RT-qPCR, cherry-pick | shares compounds with PGC1a acetyl up | PGC-1a mRNA qPCR, forskolin; top dose 26 µM | AID 743467, 2014 | max activity (PGC-1a expression decrease), % | 240 tested, under 10 active;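 active = compound lowering PGC-1a expression with fitted half-maximal concentration at most twice its top tested dose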
Numbers stand for hits; n = inactive. A selection follows.

SMILES	PGC1a acetyl up	others
COC(=O)C12OCC34C(CC5C(C)=C(O)C(=O)CC5(C)C3C(O)C1O)OC(=O)C(OC(=O)/C=C(\C)C(C)C)C24 (configuration not stated)	n
CCOCCN1CCC(OC(C)=O)C(C)C1 (configuration not stated)	n
C[C@@H]1CN([C@H](C)CO)C(=O)c2c(c3ccccc3n2C)-c2ccccc2CO[C@@H]1CN(C)C(=O)Oc1ccccc1	265
CC(=O)OC1C(O)C(C)OC(OC2C(OC(=O)C3CCC4C(C3)OC3(CC(OC(=O)/C=C/c5ccccc5)C(C)CO3)C43CO3)OC(C)C(O)C2OC(C)=O)C1O (configuration not stated)	n
O=C1NCN(c2ccccc2)C12CCN(C(c1cc3ccccc3o1)c1nnnn1C1CCCCC1)CC2 (configuration not stated)	84
COc1ccc(OC(=O)N(C)C[C@H]2OCc3ccccc3-c3c(n(C)c4ccccc34)C(=O)N([C@@H](C)CO)C[C@H]2C)cc1	62	Hep G6PC suppr=n;PCK1 hep suppr=n;PGC1a hep suppr=n
COc1ccc(CC2NCC(O)C2OC(C)=O)cc1 (configuration not stated)	n
COc1ccc(-n2nnnc2C(CCc2ccccc2)N2CCC(n3c(=O)[nH]c4ccccc43)CC2)cc1 (configuration not stated)	n
C1=NCCc2c1[nH]c1ccccc21	156
CC1OC(OC2CC(O)C3(CO)C4C(O)CC5(C)C(C6=CC(=O)OC6)CCC5(O)C4CCC3(O)C2)C(O)C(O)C1O (configuration not stated)	n
O=C1CN=C(c2ccc[nH]2)c2cc(Cl)ccc2N1	n
C[C@@H]1O[C@@H](O[C@@H]2C=C3CCC4C(CC[C@]5(C)[C@@H](c6ccc(=O)oc6)CC[C@]45O)[C@@]3(C)CC2)[C@H](O)[C@H](O)[C@H]1O (some centres not stated)	n
C=C1C(=O)O[C@@H]2C[C@@H](C)[C@@H]3C=CC(=O)[C@@]3(C)[C@@H](O)[C@H]12	n
CCn1nc(-c2cccs2)nc2c(=O)n(C)c(=O)nc1-2	n
Oc1ccc2c3c1O[C@H]1[C@@H](O)CC[C@@]4(O)[C@@H](C2)N(CC2CCC2)CC[C@]314	n
CC(=O)OC1CC(OC2C(O)CC(OC3C(O)CC(OC4CCC5(C)C(CCC6C5CCC5(C)C(C7=CC(=O)OC7)CCC65O)C4)OC3C)OC2C)OC(C)C1OC1OC(CO)C(O)C(O)C1O (configuration not stated)	n
C[C@@H]1O[C@@H](O[C@@H]2C=C3CC[C@@H]4C(CC[C@]5(C)[C@@H](c6ccc(=O)oc6)CC[C@]45O)[C@@]3(C)CC2)[C@H](O)[C@H](O)[C@H]1O (some centres not stated)	n
CCn1cc(C(=O)N2CCOCC2)c2ccccc21	n
CC(=O)c1c(C)n(C2CCCCC2)c2ccc(O)cc12	n
C[C@H]1CCC/C=C/[C@@H]2C[C@H](O)C[C@H]2[C@H](O)/C=C/C(=O)O1	n
CN1CCN(Cc2cc(C(C)(C)C)c(O)c(C(C)(C)C)c2)CC1	130
COc1ccc(CCNC2(C#N)CCCCC2)cc1OC	n
CC1=C(C/C(C)=C/c2ccccc2)/C(=C/CO)[C@@H]2OC(=O)O[C@]2(C)C12CC2	n
CC(=O)OC(C)(C)/C=C/C(=O)C(C)(O)C1C(O)CC2(C)C3CC=C4C(CC(O)C(=O)C4(C)C)C3(C)C(=O)CC12C (configuration not stated)	n
CCC1(OC(=O)CN)C(=O)OCc2c1cc1n(c2=O)Cc2cc3ccccc3nc2-1 (configuration not stated)	n
CC(=O)OC[C@]12CCC(C)=C[C@H]1O[C@@H]1[C@H](O)[C@@H](OC(C)=O)[C@@]2(C)[C@]12CO2	n
CC(=O)OC1(C)CC(C)C(=O)C(C(O)CC2CC(=O)NC(=O)C2)C1 (configuration not stated)	n
C[C@@H]1C[C@@H]([C@H](O)CC2CC(=O)NC(=O)C2)C(=O)[C@@H](C)C1	n
CC1=CC2OC3CC4OC(=O)C=CC=CC(C(C)O)OCC(O)C(C)CC(=O)OCC2(CC1O)C4(C)C31CO1 (configuration not stated)	n
CCOc1ccc(-c2cc(C)[n+](CCc3ccc(OC)c(OC)c3)c(-c3ccc(OCC)cc3)c2)cc1	230
